# From PubChem
# Hits are enriched below; roughly 4.6% of the tested compounds scored in any of these assays.
# ALR inh: inhibitors of human ALR sulfhydryl oxidase, primary screen, biochemical, H2O2 detection, HRP-luminol luminescence, single point | purified ALR, DTT oxidation | AID 485317, 2010 | inhibition, % (concentration not given with the values) | 3.8% of 290,000 active;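 active = mean replicate inhibition above about 79%, with every replicate also reaching it, limit read from the data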
# Target sequence (P55789 whole entry, looked up): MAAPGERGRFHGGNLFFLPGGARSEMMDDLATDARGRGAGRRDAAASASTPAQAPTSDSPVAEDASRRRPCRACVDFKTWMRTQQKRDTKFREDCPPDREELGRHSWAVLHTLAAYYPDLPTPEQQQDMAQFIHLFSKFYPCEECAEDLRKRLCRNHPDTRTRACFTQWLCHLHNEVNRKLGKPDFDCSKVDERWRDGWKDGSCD
# NALP1 inh: NALP1 inflammasome inhibitors in reconstituted yeast, colorimetric, S. cerevisiae, triplicate retest | S. cerevisiae NALP1/ASC/caspase-1 growth, X-gal OD620, 72 h | inhibition, % at 10 µM | 0.61% of 280,000 active; in the data active = inhibition mostly above about 24%, no sharp cut-off; inactive = mostly below about 32%
# Pemphigus Ab inh: inhibitors of pemphigus antibody binding to DSG3, primary screen, biochemical, bead-based, flow cytometry, scFv-GFP. Desmoglein-3 (Homo sapiens), P32926. DSG3-coupled beads, scFv-anti-DSG3-GFP binding; hits give low values. binding (percent of control), % at 10 µM. 0.48% of 310,000 active;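 active = binding more than 3 SD below its plate's average and above zero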;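 also: hits lower antibody fragment binding to DSG3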
# NALP3 yeast inh: NALP3 inflammasome inhibitors in reconstituted yeast, primary screen, luminescence, uHTS; inhibition, % at 10 µM; Yeast reconstituted NLRP3/ASC/caspase-1, beta-gal luminescence, 24 h; 0.39% of 330,000 active;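 active = inhibition of 50% or more; inactive = inhibition below 50%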;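 also: plate controls were induced DMSO wells for no effect and uninduced yeast grown without galactose for full effect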
# Arrestin-AP2 inh: inhibitors of beta-arrestin/AP2 binding, primary screen, biochemical, GPCR trafficking, flow cytometry; FITC-arrestin peptide / GST-AP2 beads; AP2 beta2 appendage carries R879A mutation; 0.31% of 340,000 active; inhibition, % at 10 µM; AID 504490, 2011;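 active = inhibition above a set limit, near 3 SD of compounds lacking own fluorescence, cut at about 54% in these data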;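 also: plate controls were DMSO wells for no effect and 5 µM unlabelled arrestin peptide for full effect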
#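 test system = AP2 appendage R879A on GSH beads | buffer or medium = PBS plus Tween 20 (0.05%) and BSA (0.1%) | incubation = 12 min plus 1 h, RT | detection = bead flow cytometry, FITC channel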
# PolyA inhibitor: polyadenylation inhibitors in yeast reporter cells, primary screen, luminescence, S. cerevisiae | S. cerevisiae SKY197-pL101 polyadenylation reporter, beta-gal luminescence; efflux-impaired pdr1/pdr3 knockout yeast; score 100 = 6 SD above DMSO | activity score, % at 12 µM | 0.02% of 300,000 active | AID 1875, 2009;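 active = lowest replicate activity score at least 50, where 100 means six control SD above control mean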;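 also: yeast exposed to compound for 9 h at 30 °C; higher score means more reporter readthrough which indicates perturbed polyadenylation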
# Starred values were filed as active, the others as inactive; · = no result given.
SMILES,ALR inh,NALP1 inh,Pemphigus Ab inh,NALP3 yeast inh,Arrestin-AP2 inh,PolyA inhibitor
O=C(CSc1nc2c(sc3ccccc32)c(=O)n1CCCN1CCCC1)NCc1ccco1,97.9*,4.1,114.2,5.3,-27.7,-11.8
Cc1cccc(Nc2cc(C)c3c(O)cccc3n2)c1C,·,60.3*,108.8,39.4,-1.0,12.5
CCOC(=O)N/N=C/c1ccc(N(CC)CC)cc1O,99.4*,47.3,98.9,41.0,-0.8,-6.8
O=C(Nc1nccs1)c1ccc(N2C(=O)[C@@H]3[C@H](C2=O)[C@H]2C=C[C@@H]3C2)cc1,-9.1,-0.8,68.8*,7.3,17.2,5.2
Cn1c2ccsc2c2ncn(Cc3ccccc3F)c(=O)c21,-2.0,·,93.7,-5.1,0.3,·
COc1ccccc1NC(=O)CSC1CC(=O)N(c2ccc3c(c2)OCO3)C1=O (configuration not stated),99.6*,30.6*,101.6,24.6,5.7,5.5
Cc1ccc(C(=O)CNc2ccc(C)c(Cl)c2)cc1,7.3,13.8,-6.7*,24.4,10.2,-8.7
COc1ccnc(N2CCN(c3ccc(Cl)cc3)CC2)c1C#N,43.9,9.1,99.9,-3.9,-1.8,-2.3
Cc1ccc(N2CCN(c3ccc(NC(=O)CCC(=O)O)cc3)CC2)cc1,64.1,20.3,102.1,2.6,6.0,13.6
CC1CCCN(C(=O)COc2ccc(Nc3ccccc3)cc2)C1 (configuration not stated),98.9*,8.7,102.5,27.9,5.9,19.5
CCOc1ccc(CN2CCN(CC(O)Cn3c4ccccc4c4ccccc43)CC2)cc1 (configuration not stated),-5.8,76.7*,135.2,38.6,1.5,-6.2
OCC1CCCN(C(=S)Nc2ccc(OC(F)F)cc2)C1 (configuration not stated),2.8,33.9,111.9,9.8,-4.8,-1.2
CNC(=S)NNC(=O)c1sc2cc(C(F)(F)F)cnc2c1-c1cccnc1,88.3*,-14.6,103.7,12.9,-14.9,-7.7
Cc1oc(=O)c(NC(=O)c2ccccc2)cc1C(N)=O,-3.1,16.0,101.7,4.5,38.0,·
O=C(O)c1cc2nc3c(c(C(F)(F)F)n2n1)CCc1ccccc1-3,-12.4,23.2,·,-9.4,-2.4,-8.9
Clc1ccc2c(NNc3ccccc3Cl)ccnc2c1,-0.2,-0.9,·,12.6,2.2,-15.0
Cc1cccnc1Nc1nc(-c2ccccc2)cs1,-0.3,24.9,108.3,37.5,-6.8,-1.2
CC(=O)c1c(C)oc(C)c1CSCc1ccc(C(=O)O)o1,97.4*,34.8,100.7,-2.4,24.3,10.7
CN1CCN(Cc2nc3ccccc3c(=O)n2Cc2nc(-c3cccc([N+](=O)[O-])c3)cs2)CC1,·,34.2*,103.5,8.0,40.8,·
COC(=O)c1cc(CN2CCN(c3ccccc3)CC2)ccc1O,97.8*,3.5,108.9,-19.2,24.2,-6.6
CC(CCc1ccccc1)NC(=O)C(Cc1ccccc1)NC(N)=O (configuration not stated),-5.0,-0.3,·,2.4,13.7,2.5
COc1ccc(C(=O)CC(=O)C(=O)Nc2ccccc2)cc1,10.9,29.6,92.8,-2.7,-8.3,-2.6
O=C(O)C1Nc2ccc(OC(F)(F)F)cc2C2C=CCC12 (configuration not stated),96.8*,·,·,3.2,·,7.8
CCOC(=O)N1CCN(C(=O)CSCc2ccc(C)cc2)CC1,-9.6,2.9,103.9,39.7,23.7,-29.6
O=C1CC(N2CCN(c3ccc(O)cc3)CC2)C(=O)N1c1ccc2c(c1)OCO2 (configuration not stated),98.7*,14.6,107.8,10.0,7.1,18.7
